Shown are actives, neighbours in structure and some others; about 1.3% of the full set was active somewhere.
LANA-H2A inh: blockers of LANA interaction with H2A/H2B – biochemical, FP readout, HTS, primary screen. Protein LANA1 (Human herpesvirus 8 type P (isolate GK18)), Q9QR71. cell-free LANA-H2A/H2B peptide, fluorescence polarization. inhibition, % (no concentration beside the values). 320,000 compounds, 0.6% hits. AID 2629, 2010; in the data active means inhibition mostly above about 10%, no sharp cut-off; inactive means mostly below about 6.7%
GSK3A inh: blockers of GSK3A enzyme activity – biochemical, luminescence, cell-free homogeneous, HTS, primary screen; Glycogen synthase kinase-3 alpha (Homo sapiens), P49840; AID 2650, 2010; inhibition, % at 10 µM; 320,000 compounds, 0.1% hits; GSK-3 alpha kinase, ADP-Glo luminescence, 60 min;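 active means more than half of replicates show inhibition above 20%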;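 further: GST-tagged GSK-3 alpha with peptide substrate and 25 µM ATP; 0% = DMSO neutral wells and 100% = GW8510 positive control wells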
GSK3B inh: human GSK3beta kinase inhibitors, primary screen, biochemical, cell-free homogeneous, HTS | Glycogen synthase kinase-3 beta (Homo sapiens), P49841 | GST-GSK3beta kinase, ADP-Glo luminescence, 60 min; stronger effect = lower value | activity score (negative = inhibition), % at 10 µM | 300,000 compounds, 0.038% hits | AID 2097, 2009;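 active means more than half of replicate wells score below -50%, meaning over 50% inhibition versus plate controls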;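 further: 0% = median DMSO wells and -100% = median GW8510 positive control wells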
Target sequence (P49841 whole entry, looked up): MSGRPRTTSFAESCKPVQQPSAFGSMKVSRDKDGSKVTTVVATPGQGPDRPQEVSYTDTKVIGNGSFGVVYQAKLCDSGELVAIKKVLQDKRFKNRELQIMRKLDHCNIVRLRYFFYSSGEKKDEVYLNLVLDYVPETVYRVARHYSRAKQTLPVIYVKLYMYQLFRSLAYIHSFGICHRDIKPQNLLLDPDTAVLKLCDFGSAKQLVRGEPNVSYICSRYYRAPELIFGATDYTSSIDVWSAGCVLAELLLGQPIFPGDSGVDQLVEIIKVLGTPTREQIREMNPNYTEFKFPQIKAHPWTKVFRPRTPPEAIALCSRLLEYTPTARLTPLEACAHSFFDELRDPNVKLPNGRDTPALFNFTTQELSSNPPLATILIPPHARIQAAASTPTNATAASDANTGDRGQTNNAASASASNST
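Test system: GST-fused GSK3beta enzyme, cell-free | Quantity: 1.6 ng GST-GSK3beta enzyme per well | Reagent: 25 µM ATP with peptide substrate | Schedule: 60 min enzyme reaction, room temperature | Signal: Luminescent ADP-Glo measurement of ADP formed | Read-out basis: Score relative to plate controls | Control set: DMSO and 20 µM GW8510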
H9c2 TAG inh: inhibitors of triacylglycerol accumulation, primary screen, cell-based, uHTS, fluorescence, H9c2 | 230,000 compounds, 0.66% hits | AID 651582, 2012 | inhibition, % at 12.5 µM | H9c2 cells, Nile Red lipid (TAG) fluorescence; cells loaded with 200 µM oleic acid;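 active means pattern-corrected inhibition of lipid staining of at least 50% with the nuclear-stain viability signal not falling by more than 50%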;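 further: 0% = DMSO wells and 100% = triacsin C control wells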
STK33 inh: inhibitors of purified STK33 kinase, primary screen, biochemical, ADP-Glo luminescence, homogeneous, cell-free. Serine/threonine-protein kinase 33 (Homo sapiens), Q9BYT3. AID 2661, 2010. MBP phosphorylation. inhibition, % at 10 µM. 320,000 compounds, 0.073% hits;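 active means inhibition at or above 25%, using the most active replicate where run in duplicate; inactive means inhibition below 25%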
Lipid droplet: inhibitors of hepatocyte lipid droplet formation, primary screen, imaging, high-throughput imaging, BODIPY stain. AML12 mouse hepatocytes, oleate lipid droplets. inhibition, % at 6.5 µM. 240,000 compounds, 0.4% hits. AID 1656, 2009;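 active means lipid droplet intensity inhibited by at least 50%, with more than 500 cells counted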
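Assay system: AML12 hepatocytes (mouse) / Also added: 100 µM oleic acid challenge / Times: overnight treatment with compound plus oleate / Detection: high-content imaging of BODIPY-stained droplets and DAPI nuclei / Evaluation: % inhibition of lipid droplet signal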
* = called active by the depositor; . = not tested or not shown; + = active, no number.

SMILES | LANA-H2A inh | GSK3A inh | GSK3B inh | H9c2 TAG inh | STK33 inh | Lipid droplet
C=C1C(=O)C23C(O)C1CCC2C12CCCC(C)(COC(C)=O)C1C(O)C3(O)OC2 (centres undefined) | . | . | . | 93* | . | .
CCCCN(C)C(=O)CCCCn1c(=O)[nH]c2cc(OCC)c(OCC)cc2c1=O | 1 | -5 | 1 | 51* | 10 | .
CC1(c2cc([N+](=O)[O-])cc([N+](=O)[O-])c2)CC(C)(C)N(C(=O)c2ccccc2)c2ccccc21 (centres undefined) | -1 | -1 | 0 | 91* | -3 | .
Cc1cc(C(=O)COC(=O)/C=C/c2cccc(Br)c2)c(C)n1C | . | . | . | 6 | . | .
CN(Cc1ccccc1)C(=O)C1CCCN1S(=O)(=O)c1ccc2c(c1)n(C)c(=O)c(=O)n2C (centres undefined) | 24* | -4 | -3 | -5 | 0 | -2
CC(C)c1nc(C(=O)N2CCc3c([nH]c4ccccc34)C2c2ccccn2)cs1 (centres undefined) | 14* | 1 | 2 | . | -1 | -17
COc1cc(C(CCN2CCCC2)c2c(OC)cc(OC)c3c(C)cc(=O)oc23)cc(OC)c1OC (centres undefined) | -4 | -2 | 2 | 23 | 0 | 32
Cc1c(C#N)c(O)[nH]c(=O)c1N=Nc1ccc(S(N)(=O)=O)cc1 | -1 | 79* | -76* | . | 0 | 4
COc1ccc2[nH]cc(C(=O)CCl)c2c1 | -14 | 3 | 4 | 72* | -1 | -23
CCOC(=O)C(C)On1c(-c2cccc(Cl)c2)nc2ccc([N+](=O)[O-])cc21 (centres undefined) | 51* | 1 | -4 | -7 | 4 | -3
CCN1C(=O)[C@H]2[C@@H](c3ccc(-c4ccc5c(c4)OCO5)cc3)N[C@@](Cc3ccccc3)(C(=O)OC)[C@H]2C1=O | 0 | -3 | . | -1 | -1 | .
COc1ccc(-c2nn(-c3ccccc3)cc2/C=N/NC(=O)c2cccc(S(=O)(=O)Nc3ccccc3OC)c2)cc1 | 1 | -1 | 1 | 31 | -2 | -20
COc1ccc(NC(=O)CSc2ncnc3c2cnn3Cc2ccccc2)cc1OC | 5 | -1 | 2 | . | -2 | 5
COCCCn1c(=S)[nH]c(C)c(C)c1=O | -2 | -1 | 1 | 0 | -2 | 5
CCCC(=O)Nc1ccc(NC(=O)c2ccccc2OC)cn1 | -1 | 0 | -1 | 7 | -1 | .
Cc1ccc(C(=O)C[n+]2ccccc2C)cc1[N+](=O)[O-] | -1 | -1 | -1 | -6 | 0 | 7
CCc1cc(=O)oc2cc(C)cc(OCC(=O)NC3CC3)c12 | -1 | 5 | -2 | . | 0 | 1
COc1cccc2cc(C(=O)N3CCN(c4ncccn4)CC3)c(=O)oc12 | -3 | -2 | 1 | . | -1 | -8
O=C(CSc1nnc(CNC(=O)c2cccs2)o1)NCCc1ccccc1 | 36* | -1 | 2 | -20 | 0 | -45
O=C(Nc1nc(-c2ccccn2)cs1)c1ccccc1-n1cnnn1 | -4 | 1 | 1 | 51* | 0 | -13
S=C(Nc1ccc(Cl)cc1)Nc1ccc2cn[nH]c2c1 | -2 | 10 | 3 | -3 | 10 | -1
CCOc1ccc(CCNC(=O)C2CC(C)=CCC2C(=O)O)cc1OCC (centres undefined) | -2 | 1 | -1 | . | -1 | -1
CCOC(=O)Cn1c(=O)c2c(nc(N3CCCCC3)n2C)n(C)c1=O | 6 | 2 | -1 | 8 | 0 | .
Nc1c(C(=O)Nc2ccccc2)sc2nc(N3CCOCC3)c3c(c12)CCCC3 | . | . | . | 27 | . | .
Clc1ccc(Nc2nc(N3CCOCC3)nc(N3CCOCC3)n2)cc1Cl | 7 | 1 | 1 | . | 2 | -26
SMILES | LANA-H2A inh | GSK3A inh | GSK3B inh | H9c2 TAG inh | STK33 inh | Lipid droplet
CN(C)S(=O)(=O)Nc1cccc(NC(=O)CC23CC4CC(CC(C4)C2)C3)c1 | 6 | -2 | -2 | . | -1 | 0
COc1cc2c(cc1OC)C(C(=O)N1CCCC1)C(c1ccccc1F)N(C)C2=O (centres undefined) | 0 | -2 | 0 | -1 | -2 | -14
COc1ccc(N(C)C(=O)c2cc3c(s2)-c2ccccc2OC3)c(OC)c1 | 18* | -1 | -2 | . | 0 | -5
Cc1nc2nc(C)n(CCN3CCOCC3)c(=O)c2c(-c2cccc([N+](=O)[O-])c2)c1C(=O)CCCCCCCCCCN1CCC(c2ccccc2)(c2ccccc2)CC1 | . | . | . | 127* | . | .
CCN1CCN(Cc2ccc(NC(=O)c3ccc(C)c(NC(=O)c4cncc(-c5cccs5)c4)c3)cc2C(F)(F)F)CC1 | . | . | . | 117* | . | .
CC(C)Sc1nc(N2CCOCC2)c2c(c1C#N)CC(C)(C)SC2 | 0 | -5 | -3 | . | -1 | .
CCn1c(Cl)c(C=O)s/c1=N\S(=O)(=O)c1ccccc1 | -1 | -1 | -1 | 85* | -1 | 2
CN(C)CCCNC(=O)C[C@H]1C[C@H](C(=O)N2CCOCC2)[C@@]2(CCC3CCCC3)c3[nH]c4cc(-c5ccco5)ccc4c3CCN2C1=O | . | . | . | 60* | . | .
Cc1ccc(C(C)C)c(OCC(=O)Nc2ccc(N3CCN(S(C)(=O)=O)CC3)cc2)c1 | 50* | -1 | . | 36 | 0 | -3
CCOC(=O)c1cccc(Nc2nc(-c3cccnc3)nc3ccccc23)c1 | 2 | 6 | 1 | 53* | 4 | .
CS(=O)(=O)N(CC(=O)Nc1ccccc1C(=O)NCCc1ccccc1)c1ccc2c(c1)OCCO2 | -4 | 1 | 1 | . | 0 | 1
COCCNC(=O)c1cc2sccc2n1C | -1 | 1 | 1 | -6 | -6 | 10
CCCN(CCC)Cc1c(C(=O)N/N=C/C(C)=C\c2ccco2)nnn1-c1nonc1N | -2 | -3 | 1 | . | 0 | -36
CCOc1ccc(N(CC)C(=O)c2nn(-c3ccc(OC)cc3)c(=O)c3c2c2ccccc2n3C)cc1 | 8 | -2 | -3 | . | 0 | -8
COc1cc(C)c2c(c1C=O)Oc1c(c(C)c(O)c3c1C(O)OC3=O)OC2=O (centres undefined) | -11 | 5 | 0 | . | 44* | 14
COc1ccc(CC(N)c2csc(NC(=O)c3cc(C(C)(C)C)nn3Cc3ccccc3)n2)cc1 (centres undefined) | . | . | . | 112* | . | .
COC(=O)c1ccccc1NC(=O)N1CCN(C/C=C/c2ccccc2)CC1 | -5 | -1 | 3 | . | 32* | -1
NS(=O)(=O)c1ccc(C(=O)O)cc1 | 1 | -1 | -4 | 0 | -2 | -4
CCCc1nc2ccc(N)cc2c(=O)n1Cc1ccccc1Cl | -2 | -2 | -1 | . | -1 | -1
Cc1cccc(-c2nc3c(c(SCC(=O)N4CCOCC4)n2)Cc2c(CO)cnc(C)c2O3)c1 | 18* | -2 | -2 | . | 1 | -2
CCN1CCN(Cc2ccc(NC(=O)c3cc(NC(=O)c4nccnc4N)cc(OC)c3)cc2C(F)(F)F)CC1 | 1 | 24 | 0 | 15 | 2 | 31
O=C(NCc1ccccn1)C1CC(=O)N(C2CCCC2)C1 (centres undefined) | . | . | -2 | 3 | . | .

Screening results from PubChem BioAssay.
